According to ChEMBL document CHEMBL1149773, “Synthesis, determination of the lipophilicity, anticancer and antimicrobial properties of some fused 1,2,4-triazole derivatives” (Eur J Med Chem, 2008):
The source made the active and inactive calls. The rule behind the calls is not given here.

Legend:
[1] = Antiproliferative activity against human RPMI cells assessed as cell viability at 100 uM by MTT assay; type: functional; details: read-out: Activity
In short: (§1)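 Log-phase cells, kept in supplemented RPMI 1640 (HSF in DMEM/10% FBS) at 37 °C, 5% CO2, were exposed 24 h to 1, 50 or 100 µM compound from DMSO. They were washed, given 0.5 mg/mL MTT in HEPES buffer pH 7.4 for 45 min at 37 °C, and formazan was dissolved in DMSO and read at 570 nm. Values are % viability versus control from three independent measurements.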

LS180 [2] = experiment: Induction of DNA damage in human LS180 cells at 29.3 uM; type: functional, cell-based
In short: (§2)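 Cells were treated at 29.3 µM (10 µg mL⁻¹) and washed twice with PBS. DNA was isolated with lysis buffer plus proteinase K, or cells were lysed as agarose plugs. Samples ran on 1% agarose with propidium iodide at 120 V for 1.5 h at room temperature […]. Experiments were repeated three times. The comet assay was also run on T47D.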

[3] = Growth inhibition of human LS180 cells at 29.3 uM; type: functional; details: read-out: GI
In short: (§3)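 Vero, LS180, SiHa, T47D or primary HSF cells were seeded at 10^4 cells per mL and preincubated in microtiter plates. Compounds were added at 10 or 50 µg mL⁻¹ (printed µM equivalents depend on the compound) and incubated 72 h. End-point was BrdU labelling read spectrophotometrically on an ELISA reader. Growth inhibition is % versus untreated controls; triplicates.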

[4] = Lipophilicity, log kw in acetonitrile aqueous system at pH 3.5; type: physicochemical
In short: (§4)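 RP-HPLC on an octadecyl silica column (150 × 4.6 mm, 5 µm) at 22 ± 1 °C, flow 1.0 mL min⁻¹, UV detection at 254 nm. Mobile phase was methanol, acetonitrile or dioxane with water and 0.01 M phosphate buffer pH 3.5 containing 0.05 M DEA. log k_W was extrapolated to pure water by regression.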

T47D [5] = experiment: Growth inhibition of human T47D cells at 146.7 uM; type: functional; details: read-out: GI; in short: as §3
[6] = Growth inhibition of human skin fibroblast at 29.3 uM; type: cell-based; details: human skin fibroblasts, read-out: GI; in short: as §3
Vero = experiment: Induction of DNA damage in african green monkey Vero cells at 29.3 uM; type: cell-based; details: chlorocebus sabaeus; in short: as §2
[7] = Growth inhibition of human skin fibroblast at 146.7 uM; type: cell-based; details: human skin fibroblasts, read-out: GI; in short: as §3
T47D [8] = experiment: Growth inhibition of human T47D cells at 29.3 uM; type: functional; details: read-out: GI; in short: as §3
T47D [9] = experiment: Effect on superoxide dismutase gene expression in human T47D cells at 29.3 uM; type: functional, cell-based
In short: (§5)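 LS180 and T47D cells were incubated at 29.3 µM (10 µg mL⁻¹). SOD gene expression was visualised by electrophoresis on 1% agarose gel against an untreated control.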

[10] = Growth inhibition of human LS180 cells at 146.7 uM; type: functional; details: read-out: GI; in short: as §3
SiHa [11] = experiment: Growth inhibition of human SiHa cells at 29.3 uM; type: functional; details: read-out: GI; in short: as §3
[12] = Antiproliferative activity against human skin fibroblast assessed as cell viability at 1 uM by MTT assay; type: cell-based; details: human skin fibroblasts, read-out: Activity; in short: as §1
[13] = Antiproliferative activity against human skin fibroblast assessed as cell viability at 100 uM by MTT assay; type: cell-based; details: human skin fibroblasts, read-out: Activity
In short: (§6)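 MTT viability assay on primary human skin fibroblasts grown in DMEM with 10% FBS and penicillin/streptomycin. Compounds were dissolved in DMSO and given at 1, 50 or 100 µM for 24 h. Cells were washed in HEPES-buffered medium (pH 7.4) and then given MTT 0.5 mg mL⁻¹ for 45 min at 37 °C. Formazan was dissolved in DMSO and read at 570 nm. Viability is % of control; three independent measurements.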

[14] = Lipophilicity, log kw in methanol aqueous system at pH 3.5; type: physicochemical; in short: as §4
HeLa [15] = experiment: Antiproliferative activity against human HeLa cells assessed as cell viability at 50 uM by MTT assay; type: functional; details: read-out: Activity; in short: as §1
HeLa [16] = experiment: Antiproliferative activity against human HeLa cells assessed as cell viability at 100 uM by MTT assay; type: functional; details: read-out: Activity; in short: as §1
SiHa [17] = experiment: Induction of DNA damage in human SiHa cells at 29.3 uM; type: functional, cell-based; in short: as §2
T47D [18] = experiment: Induction of DNA damage in human T47D cells at 29.3 uM; type: functional, cell-based; in short: as §2
[19] = Antiproliferative activity against human RPMI cells assessed as cell viability at 50 uM by MTT assay; type: functional; details: read-out: Activity; in short: as §1
LS180 [20] = experiment: Effect on superoxide dismutase gene expression in human LS180 cells at 29.3 uM; type: functional, cell-based; in short: as §5
[21] = Antiproliferative activity against human RPMI cells assessed as cell viability at 1 uM by MTT assay; type: functional; details: read-out: Activity; in short: as §1
[22] = Antiproliferative activity against human skin fibroblast assessed as cell viability at 50 uM by MTT assay; type: cell-based; details: human skin fibroblasts, read-out: Activity; in short: as §6
[23] = Growth inhibition of african green monkey Vero cells at 146.7 uM; type: cell-based; details: chlorocebus sabaeus, read-out: GI; in short: as §3
[24] = Growth inhibition of african green monkey Vero cells at 29.3 uM; type: cell-based; details: chlorocebus sabaeus, read-out: GI; in short: as §3
HeLa [25] = experiment: Antiproliferative activity against human HeLa cells assessed as cell viability at 1 uM by MTT assay; type: functional; details: read-out: Activity; in short: as §1
[26] = Lipophilicity, log kw in dioxane aqueous system at pH 3.5; type: physicochemical; details: buffer; in short: as §4
SiHa [27] = experiment: Growth inhibition of human SiHa cells at 146.7 uM; type: functional; details: read-out: GI; in short: as §3

With `Cc1cc(Cl)ccc1OCc1nnc2n1CCN2c1ccccc1` the viability at 100 µM [1] was 108%, the Activity (LS180 [2]) was “Active” and the inhibition of growth at 29.3 µM [3] was 35%. The logKw [4] was 1.36, the inhibition of growth at 146.7 µM (T47D [5]) was 40% and the inhibition at 29.3 µM [6] was 4%. The Activity (Vero) was “Active”, the inhibition at 146.7 µM [7] was 8% and the inhibition of growth at 29.3 µM (T47D [8]) was 25%. For the same molecule, the Activity (T47D [9]) was “Active”, the inhibition of growth at 146.7 µM [10] was 39% and the inhibition of growth at 29.3 µM (SiHa [11]) was 30%. It also gave a viability at 1 µM [12] of 79.2%, a viability at 100 µM [13] of 72.5% and a logKw [14] of 1.62. The viability at 50 µM (HeLa [15]) was 75.1%, the viability at 100 µM (HeLa [16]) was 75.9% and the Activity (SiHa [17]) was “Active”. The Activity (T47D [18]) was “Active”, the viability at 50 µM [19] was 114% and the Activity (LS180 [20]) was “Active”. It also gave a viability at 1 µM [21] of 112%, a viability at 50 µM [22] of 76.8% and an inhibition at 146.7 µM [23] of 20%. The inhibition at 29.3 µM [24] was 20%, the viability at 1 µM (HeLa [25]) was 65.6% and the logKw [26] was 1.17. The inhibition of growth at 146.7 µM (SiHa [27]) was 30%.
